Bioassay records as filed in PubChem.
Only some compounds are listed: those with a hit (about 3.7% of all), similar ones and a draw of the others.
Granule exo inh: LAMP-1 surface exposure blockers, TALL-104 cells – cell-based, flow cytometry, MLPCN library, primary screen | TALL-104 LAMP-1 surface exposure; cells stimulated with thapsigargin and PMA | inhibition, % at 10 µM | 360,000 compounds, 0.66% hits | AID 651702, 2012;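 active = inhibition above about 55%, limit read from the data; inconclusive = no clear call, values can overlap the other calls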
MC4R ag barr: MC4R agonists recruiting beta-arrestin, primary screen, cell-based, luminescence, agonist arm of biased-ligand search; activation, % at 8.9 µM; 360,000 compounds, 0.98% hits; U2OS MC4R beta-arrestin complementation; percent of melanotan II response, DMSO zero;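 active = activation above a per-plate cutoff, the mean activation of sample wells on that plate plus 3 SD, cut at about 8% in these data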
Target sequence (P32245 whole entry, looked up): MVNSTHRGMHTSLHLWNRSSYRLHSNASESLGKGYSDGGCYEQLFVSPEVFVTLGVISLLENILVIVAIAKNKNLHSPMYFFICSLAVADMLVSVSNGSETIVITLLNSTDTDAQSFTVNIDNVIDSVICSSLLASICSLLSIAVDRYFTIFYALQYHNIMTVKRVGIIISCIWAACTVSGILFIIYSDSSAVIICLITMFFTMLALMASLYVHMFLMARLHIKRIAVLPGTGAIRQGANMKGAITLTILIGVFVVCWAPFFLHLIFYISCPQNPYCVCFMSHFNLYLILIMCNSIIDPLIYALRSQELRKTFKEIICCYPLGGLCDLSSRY
EBI2 antag: EBI2 receptor antagonists, beta-arrestin recruitment, primary screen, cell-based, luminescence, 7a,25-OHC stimulation, uHTS; G-protein coupled receptor 183 (Homo sapiens), P32249; 7a,25-OHC stimulated; inhibition, % at 5 µM; 360,000 compounds, 0.81% hits; in the data active = inhibition above about 38%;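 note: enzyme fragment complementation signal reports receptor beta-arrestin coupling in cells; 0% = agonist plus DMSO wells and 100% = wells without agonist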
Target sequence (P32249 whole entry, looked up, the tested form may be a part): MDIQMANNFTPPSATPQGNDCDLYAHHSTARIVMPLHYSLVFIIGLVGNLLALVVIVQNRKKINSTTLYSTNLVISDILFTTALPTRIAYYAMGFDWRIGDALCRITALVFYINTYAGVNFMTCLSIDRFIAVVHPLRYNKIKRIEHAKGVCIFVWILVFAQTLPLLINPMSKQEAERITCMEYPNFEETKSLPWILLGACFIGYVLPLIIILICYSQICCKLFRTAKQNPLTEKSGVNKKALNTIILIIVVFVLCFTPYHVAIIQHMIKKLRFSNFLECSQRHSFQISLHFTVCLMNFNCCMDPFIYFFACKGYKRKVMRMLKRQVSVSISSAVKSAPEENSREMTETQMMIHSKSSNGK
Myeloid diff 2: induction of myeloid progenitor differentiation, primary screen, cell-based, flow cytometry, MLPCN library. 360,000 compounds, 1% hits. ER-HoxA9 myeloid progenitors, lysozyme-GFP differentiation. AID 624256, 2012. calls only at 10 µM;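 active = normalized GFP-positive differentiation at or above the plate's own cutoff, the solvent-only control mean plus 3 SD; inconclusive = no clear call, values can overlap the other calls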;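 note: cells exposed to compound for four days before flow analysis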
MC4R antagonist: MC4R antagonists of cAMP signaling, primary screen, cell-based, TR-FRET, antagonist arm of biased-ligand search; inhibition, % at 6.5 µM; MC4R-expressing cells, MTII-stimulated cAMP, LANCE TR-FRET; 360,000 compounds, 0.48% hits; Melanocortin receptor 4 (Homo sapiens), P32245;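 active = inhibition above its plate's cutoff, the mean of tested wells on that plate plus 3 SD, cut at about 29% in these data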;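 note: 0% = Melanotan II alone and 100% = Melanotan II plus saturating MCL0020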
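Material: human MC4R-expressing U2OS cells. Probe or stimulus: Melanotan II challenge. Dosing: 6.5 µM single dose. Times: 30-min compound, 1-h challenge, 1-h detection, room temperature. Technique: TR-FRET with Eu-cAMP and labeled anti-cAMP, 671 nm. Replication: singlicate.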
Myeloid diff CP1: inducers of myeloid progenitor differentiation, confirmation, cell-based, GFP/Mac1 flow cytometry, cherry pick 01; shares compounds with Myeloid diff 2; ER-HoxA9 myeloid progenitors, GFP/Mac1 double-positive flow; calls only; 2,300 compounds, 2% hits; AID 651706, 2012;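 active = share of green or green-and-red cells above 9 and 9% in run 1 or 4 and 3% in run 2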
GFP autofluor: counter-screen for myeloid differentiation promoters: compound fluorescence | fluorescence response, % (no concentration beside the values) | shares compounds with Myeloid diff 2 | AID 651707 | ER-HoxA9 myeloid progenitors, no estrogen, GFP autofluorescence flow cytometry; vehicle wells 0%, positive control 100% | 2,300 compounds, 7.4% hits;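 active = over 5% cells positive for green fluorescent reporter, or over 2% positive for both it and APC stain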;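 note: range taken on the double positive population between DMSO and positive control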
An asterisk follows results filed as active; i = inactive; ? = inconclusive; / = no result given; + = active, no number.

SMILES | Granule exo inh | MC4R ag barr | EBI2 antag | Myeloid diff 2 | MC4R antagonist | Myeloid diff CP1 | GFP autofluor
Cc1ccc(NC(=O)Cn2nnc(C(=O)NCc3cccs3)c2N)cc1F | 3.3 | 4.5 | -11.9 | + | 2.8 | i | 0.2
COc1ccccc1/C=C/C(=O)NC(=S)N1CCN(C)CC1 | 4.7 | -2.1 | -1.2 | i | 10.5 | / | /
C[C@H]1CN([C@@H](C)CO)C(=O)CCCn2nncc2CO[C@H]1CN(C)C(=O)CCC(F)(F)F | -0.1 | 2.7 | -5.6 | i | 19.5 | i | 0.0
N#C/C(=C\c1ccc[nH]1)C(=O)Nc1ccccc1F | -4.7 | -2.7 | 4.6 | i | -4.3 | / | /
Cc1ccc(OCc2nc3c4c(ncn3n2)-c2ccccc2CC42CCCC2)cc1 | 3.7 | -4.5 | 25.4 | i | 14.5 | / | /
CC(C)[C@H](NC(=O)c1ccccc1F)C(=O)NC1CCCCCCC1 | 1.5 | 0.2 | -0.9 | i | -0.7 | / | /
Cc1ccc(O)c(NC(=O)c2cc3nc4c(c(C(F)(F)F)n3n2)CCc2ccccc2-4)c1 | -2.4 | 0.8 | 11.2 | i | 14.0 | i | 0.0
c1ccc(Cc2c(-c3ccccc3)nc3c4ccccc4ccn23)cc1 | -1.6 | 0.4 | -1.3 | + | 7.5 | i | 0.4
O=C(/C=C/c1cccc(Cl)c1)Nc1ncccn1 | -6.1 | 0.4 | -4.5 | i | 9.1 | / | /
O=C(N/N=C/c1ccc([N+](=O)[O-])o1)c1cc2ccccc2o1 | 0.6 | -1.7 | -15.7 | i | -4.5 | i | 0.0
CN(CC(=O)Nc1ccccc1C(F)(F)F)C(=O)C1=COCCO1 | -1.6 | -0.4 | -5.7 | i | 1.1 | / | /
COc1cccc(NC(=O)N2CCCC2C(=O)NCc2ccco2)c1 (stereo not given) | 0.7 | -0.5 | -7.7 | i | 7.5 | / | /
O=C(Cc1ccccc1)NCC(=O)OCC(=O)c1ccc(OC(=O)c2ccccc2)cc1 | -2.1 | 3.0 | -9.3 | i | -1.6 | i | 0.4
Cc1cccnc1C1=NOC(Cc2ccccc2)C(=O)N1Cc1ccc2c(c1)OCO2 (stereo not given) | 0.5 | 0.1 | 21.4 | i | 2.9 | / | /
Cc1cccc(-n2c(C)cc(C=C3C(=O)c4ccccc4C3=O)c2C)c1 | 23.4 | 3.8 | 22.2 | i | -2.6 | i | 0.0
C=CCN1C(=O)C(O)(CC(=O)c2ccc(OC)cc2OC)c2cc(Br)ccc21 (stereo not given) | -0.4 | 0.4 | 2.1 | i | -2.3 | i | 0.0
COc1cc2sc3cc(NCCCN4CCOCC4)ccc3c(=O)c2cc1OC | -3.0 | 0.9 | -2.2 | i | -7.3 | / | /
Cc1cccc(C(=O)NC(=S)Nc2ccc(Cc3ccncc3)cc2)c1 | -2.4 | -0.8 | 14.6 | i | 2.8 | / | /
COC(=O)C1=C(C)Nc2nnnn2C1c1cccnc1 (stereo not given) | 0.6 | -0.3 | 6.6 | i | 0.6 | / | /
CC(C)CC(=O)c1c[nH]c(C(=O)NCCc2ccccn2)c1 | 0.4 | -1.0 | 2.1 | i | 2.4 | i | 0.0
CCOc1ccccc1N1CCN(Cc2c(C)n(C)n(-c3ccccc3)c2=O)CC1 | -1.1 | -0.8 | -7.7 | i | -1.1 | / | /
CC(C)CN(CCNC(=O)CN1C(=O)COc2ccc(S(=O)(=O)N3CCC(C)CC3)cc21)CC(C)C | -3.7 | 1.4 | 15.1 | i | 22.4 | / | /
CC(=O)N1CCC(O)(c2cccc(C(F)(F)F)c2)CC1 | 3.2 | -0.3 | -1.5 | i | 15.8 | / | /
O=C(N/N=C/c1ccc([N+](=O)[O-])o1)C1CCCC1 | -1.2 | -3.0 | -22.7 | / | -6.4 | / | /
CN1/C(=C/C=C/c2n(C)c3cc([N+](=O)[O-])c([N+](=O)[O-])cc3[n+]2C)C(C)(C)c2ccccc21 | -3.5 | -5.8 | 3.8 | + | -28.9 | i | 7.2*
SMILES | Granule exo inh | MC4R ag barr | EBI2 antag | Myeloid diff 2 | MC4R antagonist | Myeloid diff CP1 | GFP autofluor
O=C(c1ccc(S(=O)(=O)c2ccccc2Cl)c([N+](=O)[O-])c1)N1CCCCCC1 | -5.8 | -1.9 | -26.6 | + | 1.6 | i | 0.0
CC1CC(C)CN(S(=O)(=O)c2ccc(C(=O)OCC(=O)Nc3ccccc3)cc2)C1 (stereo not given) | 4.9 | 0.7 | 11.7 | i | -2.9 | / | /
CC1(C(=O)NS(=O)(=O)c2cccc(F)c2)CCN1C(=O)CC1CCCCC1 (stereo not given) | -0.1 | -0.8 | 2.7 | i | 11.2 | / | /
O=C(CSc1nnnn1-c1ccccc1)NCC1(N2CCOCC2)CCCCC1 | 8.7 | 0.0 | 5.8 | i | 4.0 | i | 3.2
CCOc1ccc(C(=O)Nc2cccc(-c3nc4cccnc4o3)c2)cc1Cl | 0.1 | 6.1 | 12.2 | + | 8.9 | i | 0.3
CCN(C[C@H]1N[C@@](CC)(C(=O)OC)[C@H]2C(=O)N(Cc3ccccc3)C(=O)[C@@H]12)S(=O)(=O)c1ccc(OC)cc1 | -2.5 | 2.4 | 10.9 | i | -9.3 | i | 0.4
COC(=O)c1ccc2c(c1)NC1=C(C(=O)CC(C)(C)C1)C(c1ccncc1)N2 (stereo not given) | -0.5 | -1.4 | -5.1 | + | -3.5 | i | 0.5
Cc1cc(N2CCCCC2)nc(N)n1 | 0.9 | -2.9 | -1.0 | + | -0.6 | i | 0.0
COc1ccc(OC)c(NC(=O)CNC(=O)c2ccc([N+](=O)[O-])cc2)c1 | -0.2 | -0.2 | -11.8 | i | 10.0 | i | 0.0
N#C/C(C(N)=O)=C1/SC(Cc2ccc(F)cc2)C(=O)N1c1ccccc1 (stereo not given) | 12.5 | -1.3 | -12.8 | i | -1.6 | i | 4.0
COc1ccc(NC(=O)N2CCNC(=O)C2CC(=O)Nc2ccc(F)cc2)cc1 (stereo not given) | -4.4 | -1.0 | -8.1 | i | -2.5 | / | /
COCCn1c(C)cc(/C=C2\NC(=S)N(C)C2=O)c1C | -1.3 | -1.4 | 3.2 | i | -4.2 | / | /
CCN1CCN(c2ccc(S(=O)(=O)N3CCCCC3)cc2NC(=O)/C=C/c2ccc(Cl)cc2)CC1 | 3.4 | -1.3 | 36.2 | + | 2.1 | i | 16.2*
C#Cc1ccc([C@H]2C=C(C(=O)NCc3nc4ccccc4[nH]3)O[C@@H](OCc3ccc(CO)cc3)C2)cc1 | 5.4 | -0.9 | 2.5 | i | 6.1 | i | 0.0
CC(=Nc1ccccc1C)C1=C(O)CSC1=O | -0.2 | 2.7 | -4.4 | + | -7.2 | i | 0.4
COc1ccc(-c2nn(-c3ccccc3)cc2/C=N/Nc2ccc(S(N)(=O)=O)cc2[N+](=O)[O-])cc1OC | 5.9 | -0.1 | 20.2 | i | 11.4 | i | 0.0
O=C(NCc1cccnc1)C(=O)NCC1OCCN1S(=O)(=O)c1ccc(F)cc1 (stereo not given) | -2.8 | 0.9 | -0.9 | i | 4.7 | / | /
COc1ccc(-n2c(SCC(=O)Nc3cc(C)on3)nc3ccccc3c2=O)cc1Cl | 1.8 | 2.8 | 11.9 | i | 0.9 | i | 0.0
